Drawing on ChEMBL document CHEMBL3627702, “Navigating CYP1A Induction and Arylhydrocarbon Receptor Agonism in Drug Discovery. A Case History with S1P1 Agonists” (J Med Chem, 2015), this text covers fold induction, Activity and CLint scaled for two compounds.

Structures are written as SMILES. Bounds are passed on as bounds.

The test system of series [1] is CYP1A2. The series is described as follows: Induction of CYP1A2 mRNA expression in rat hepatic microsomes at 30 mg/kg, po QD for 7 days relative to control. Type of series: ADME, organism-based, Liver. To be noted: read-out: FC. A digest of the protocol: (§1)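 Male rats dosed orally once daily for 7 days. Hepatic mRNA measured by Taqman and expressed as fold induction versus control animals.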

The subject of series [2] is Rattus norvegicus. Nature of the series: Induction of CYP1A2 gene expression in po dosed rat hepatic microsomes administered po QD for 7 days. The conditions noted are these: 168 h. Type of series: ADME, organism-based, Liver. A digest of the protocol:
(§2)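 Rats dosed orally once daily for 7 days at 30–300 mg/kg/day, depending on compound. Hepatic AhR-panel gene mRNA (Cyp1a, Nqo1, Ephx1) measured and expressed as fold induction versus control animals.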

In series [3] the test system is Rattus norvegicus. The series is described as follows: Induction of CYP1A1 gene expression in po dosed rat hepatic microsomes administered po QD for 7 days. It counts as ADME, organism-based, Liver. The conditions noted are these: 168 h. The method in brief:
(§3)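 Rats received oral doses daily for 7 days: 30 and 100 mg/kg, or 30, 100 and 300 mg/kg, depending on compound. Hepatic CYP1A1 mRNA was expressed as fold induction versus control animals.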

In series [4] the test system is Rattus norvegicus. Nature of the series: Induction of Nqo1 gene expression in rat hepatic microsomes at 30 to 300 mg/kg, po QD for 7 days. Type of series: organism-based, Liver. To be noted: 168 h. A digest of the protocol:
as §2

Series [5] deals with CYP1A1. Nature of the series: Induction of CYP1A1 mRNA expression in rat hepatocytes at 10 uM by Taqman analysis relative to control. The conditions noted are these: read-out: FC. Type of series: ADME, cell-based, Hepatocyte. (In qPCR the cycle at which signal appears reflects the starting amount.)
Series [6] has as its system CYP1A2. Nature of the series: Induction of CYP1A2 mRNA expression in rat hepatocytes at 10 uM by Taqman analysis relative to control. To be noted: read-out: FC. Type of series: ADME, cell-based, Hepatocyte.
Series [7] relates to CYP1A1. Nature of the series: Induction of CYP1A1 gene expression in rat hepatic microsomes at 30 to 300 mg/kg, po QD for 7 days. Type of series: ADME, organism-based, Liver. To be noted: read-out: FC. The method in brief: as §3
Series [8] has as its system CYP1A1. The series is described as follows: Induction of CYP1A1 mRNA expression in rat hepatic microsomes at 30 mg/kg, po QD for 7 days relative to control. Type of series: ADME, organism-based, Liver. To be noted: read-out: FC. The method in brief: as §1
The subject of series [9] is Rattus norvegicus. The series is described as follows: Induction of Nqo1 gene expression in po dosed rat hepatic microsomes administered po QD for 7 days. It counts as organism-based, Liver. To be noted: 168 h. The method in brief: as §2
For series [10], the system named is Rattus norvegicus. Nature of the series: Induction of Ephx1 gene expression in rat hepatic microsomes at 30 to 300 mg/kg, po QD for 7 days. The conditions noted are these: 168 h. Type of series: organism-based, Liver. The method in brief:
as §2

For series [11], the system named is Rattus norvegicus. Nature of the series: Induction of CYP1A2 gene expression in rat hepatic microsomes at 30 to 300 mg/kg, po QD for 7 days. It counts as ADME, organism-based, Liver. The conditions noted are these: 168 h. The method in brief:
as §2

Series [12] concerns Rattus norvegicus. The series is described as follows: Induction of Ephx1 gene expression in po dosed rat hepatic microsomes administered po QD for 7 days. It counts as organism-based, Liver. The conditions noted are these: 168 h. A digest of the protocol: as §2
Series [13] deals with Rattus norvegicus. Nature of the series: Induction of Ephx1 gene expression in rat hepatic microsomes at 30 to 100 mg/kg, po QD for 7 days. Type of series: organism-based, Liver. To be noted: 168 h.
Series [14] has as its system Cynomolgus monkey. Nature of the series: Induction of CYP1A1 gene expression in cynomolgus monkey liver at 30 mg/kg, po QD for 7 days by Taqman analysis. Type of series: ADME, organism-based, Macaca fascicularis. To be noted: in vivo, 168 h. The method in brief:
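Cynomolgus monkeys were dosed orally at 30 mg/kg daily. Hepatic CYP1A1 mRNA from treated livers was measured by Taqman and compared with vehicle-control animals.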

Series [15] has as its system CYP1A1. Nature of the series: Induction of CYP1A1 gene expression in rat hepatic microsomes at 30 to 100 mg/kg, po QD for 7 days. To be noted: read-out: FC. Type of series: ADME, organism-based, Liver.
For series [16], the system named is Cynomolgus monkey. Nature of the series: Induction of CYP1A2 gene expression in cynomolgus monkey liver at 30 mg/kg, po QD for 7 days by Taqman analysis. Type of series: ADME, organism-based, Macaca fascicularis. To be noted: in vivo, 168 h. A digest of the protocol:
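Cynomolgus monkeys dosed orally at 30 mg/kg daily for 7 days. Liver CYP1A2 mRNA measured by Taqman analysis in treated animals versus vehicle-control animals.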

Series [17] has as its system Rattus norvegicus. Nature of the series: Induction of CYP1A2 gene expression in rat hepatic microsomes at 30 to 100 mg/kg, po QD for 7 days. Type of series: ADME, organism-based, Liver. To be noted: 168 h.
Series [18] is described as follows: Intrinsic clearance in cynomolgus monkey liver microsomes by LC-MS/MS analysis. Type of series: ADME, Macaca fascicularis. A digest of the protocol:
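Liver microsomes were prepared from control and treated cynomolgus monkeys by differential centrifugation (10 000g, then 105 000g). Compound incubated at 37 °C in 50 mM potassium phosphate pH 7.4 with an NADPH-generating system. Samples taken at 0–30 min, quenched with solvent containing internal standard, and analysed by LC–MS/MS to derive intrinsic clearance.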

Series [19] has as its target T1, CYP1A2 (Homo sapiens, UniProt P05177).
T1 sequence (P05177 whole entry): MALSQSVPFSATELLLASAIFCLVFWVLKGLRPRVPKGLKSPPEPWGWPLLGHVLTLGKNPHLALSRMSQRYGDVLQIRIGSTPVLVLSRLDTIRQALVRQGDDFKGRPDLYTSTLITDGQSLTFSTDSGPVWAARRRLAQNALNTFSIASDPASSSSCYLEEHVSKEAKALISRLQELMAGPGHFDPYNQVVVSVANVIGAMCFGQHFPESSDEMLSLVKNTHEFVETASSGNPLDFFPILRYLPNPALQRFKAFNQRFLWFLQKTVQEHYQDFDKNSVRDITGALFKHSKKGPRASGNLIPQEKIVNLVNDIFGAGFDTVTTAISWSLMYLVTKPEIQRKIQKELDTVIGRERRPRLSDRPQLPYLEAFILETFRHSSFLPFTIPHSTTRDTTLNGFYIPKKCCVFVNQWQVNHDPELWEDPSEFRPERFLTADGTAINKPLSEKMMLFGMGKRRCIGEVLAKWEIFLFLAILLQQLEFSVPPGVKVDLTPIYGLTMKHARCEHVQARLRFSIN
The series is described as follows: Induction of CYP1A2-mediated 7-ethoxyresorufin O-deethylase activity in human hepatocytes at 5 uM after 10 mins by fluorescence assay relative to control. To be noted: probe 7-ethoxyresorufin, read-out: FC. Type of series: ADME, cell-based, Hepatocyte. The method in brief:
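Human hepatocytes were treated for 48 h (re-dosed at 24 h), washed, then incubated with 0.5 μM ethoxyresorufin in serum-free medium for 10 min at 37 °C. Resorufin fluorescence read at Ex 530/Em 590 nm. Rate in fluorescence units/min expressed as fold over solvent control.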

Series [20] relates to Rattus norvegicus. Nature of the series: Induction of Nqo1 gene expression in rat hepatic microsomes at 30 to 100 mg/kg, po QD for 7 days. Type of series: organism-based, Liver. The conditions noted are these: 168 h.
The test system of series [21] is CYP1A2. The series is described as follows: Induction of CYP1A2 mRNA expression in human hepatocytes at 10 uM relative to control. Type of series: ADME, cell-based, Hepatocyte. To be noted: read-out: FC.

As to `CC(C)Oc1ccc(-c2nc(-c3ccc4c(c3)CCN(CCCC(=O)O)CC4)no2)cc1C#N`, the fold induction at 168 h with CYP1A2 [1] is 2; in the series on CYP1A1 [7] it was 10000; in the series on CYP1A1 [8], 210. For the same compound, the Activity entry with Rattus norvegicus [2] is given as “Dose-dependent effect”; in the series with Rattus norvegicus [3] it was “Dose-dependent effect”; in the series with Rattus norvegicus [4] it was “Toxic”; with Rattus norvegicus [9], “Dose-dependent effect”; in the series on Rattus norvegicus [10], “Toxic”; in the series on Rattus norvegicus [11], “Toxic”. For the same compound, the Activity result in the series with Rattus norvegicus [12] is recorded as “Dose-dependent effect”. Also, the results for the fold induction at 10 µM in the series on CYP1A1 [5] and with CYP1A2 [6] were 3 and 2, respectively.

For orientation: CLint scaled means the capacity of the preparation to metabolise the compound, expressed as a volume cleared per time. On to `CC(C)Oc1ccc(-c2nc(-c3cccc4c3cnn4CCC(=O)O)no2)cc1Cl`, for which the Activity result in the series with Rattus norvegicus [13] is listed as “Toxic”; in the series on Cynomolgus monkey [14], “Toxic”; in the series on Cynomolgus monkey [16], “Toxic”; in the series with Rattus norvegicus [2], “Dose-dependent effect”; in the series with Rattus norvegicus [17], “Toxic”; with Rattus norvegicus [3] it was “Dose-dependent effect”. The Activity entry in the series on Rattus norvegicus [9] was “Dose-dependent effect”; with Rattus norvegicus [20], “Toxic”; in the series with Rattus norvegicus [12] it was “Dose-dependent effect”. Besides, the fold induction at 168 h was determined as 10000 with CYP1A1 [15], 2 in the series on CYP1A2 [1] and 35 with CYP1A1 [8]. Further, the fold induction at 10 µM with CYP1A1 [5] was below 1; with CYP1A2 [6], below 1; in the series on CYP1A2 [21], 45. Also, the CLint scaled in series [18] was 11 mL/min/g. In addition, on CYP1A2 [19], the fold induction at 10 min, 5 µM worked out at 7.7.
